Laboratory results: ChEMBL document CHEMBL4190393, “Specific Stereoisomeric Conformations Determine the Drug Potency of Cladosporin Scaffold against Malarial Parasite” (J Med Chem, 2018)

Legend:
[1] = molecular target: Lysine--tRNA ligase (Plasmodium falciparum (isolate 3D7)) (UniProt Q8IDJ8); assay: Binding affinity to Plasmodium falciparum KRS expressed in Escherichia coli BL21 by thermal shift assay
Outline: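 Protein thermal shift assay with PfKRS at 2 μM in the presence of L-lysine. Binding is reported as the shift in melting temperature (ΔTm, °C) of the enzyme when the compound is added.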

Lysine--tRNA ligase [2] = molecular target: T1, Lysine--tRNA ligase (Homo sapiens, UniProt Q15046); assay: Binding affinity to human KRS expressed in Escherichia coli BL21 by thermal shift assay
Outline: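 Protein thermal shift assay with Hs-KRS at 4 μM in the presence of L-lysine; binding read out as the shift in melting temperature (ΔTm, °C) produced by each ligand.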
Target sequence in this assay (Q15046 2-597 limits assumed): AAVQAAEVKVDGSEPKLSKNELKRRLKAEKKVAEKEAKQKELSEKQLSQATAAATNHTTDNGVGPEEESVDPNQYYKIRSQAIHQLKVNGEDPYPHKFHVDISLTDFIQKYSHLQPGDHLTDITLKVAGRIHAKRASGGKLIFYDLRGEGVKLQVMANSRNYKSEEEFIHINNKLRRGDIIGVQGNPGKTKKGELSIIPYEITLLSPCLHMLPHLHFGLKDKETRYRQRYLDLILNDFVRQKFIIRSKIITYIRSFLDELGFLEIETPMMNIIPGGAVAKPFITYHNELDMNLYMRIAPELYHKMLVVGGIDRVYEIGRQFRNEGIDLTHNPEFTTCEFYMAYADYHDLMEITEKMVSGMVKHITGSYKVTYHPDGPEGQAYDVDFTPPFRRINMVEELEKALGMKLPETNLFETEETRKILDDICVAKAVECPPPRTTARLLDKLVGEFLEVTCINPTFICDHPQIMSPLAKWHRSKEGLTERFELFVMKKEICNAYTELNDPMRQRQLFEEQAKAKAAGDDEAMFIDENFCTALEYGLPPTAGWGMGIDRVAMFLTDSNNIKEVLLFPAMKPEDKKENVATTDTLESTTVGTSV

Lysine--tRNA ligase [3] = molecular target: Lysine--tRNA ligase (Plasmodium falciparum (isolate 3D7), UniProt Q8IDJ8); assay: Inhibition of Plasmodium falciparum KRS expressed in Escherichia coli BL21 using tRNA(Lys) as substrate after 45 mins in presence of L-lysine by AMP-GLO assay
Lysine--tRNA ligase [4] = molecular target: T1, Lysine--tRNA ligase; assay: Inhibition of human KRS expressed in Escherichia coli BL21 using tRNA(Lys) as substrate after 1 hr in presence of L-lysine by AMP-GLO assay
Target sequence in this assay (Q15046 whole entry): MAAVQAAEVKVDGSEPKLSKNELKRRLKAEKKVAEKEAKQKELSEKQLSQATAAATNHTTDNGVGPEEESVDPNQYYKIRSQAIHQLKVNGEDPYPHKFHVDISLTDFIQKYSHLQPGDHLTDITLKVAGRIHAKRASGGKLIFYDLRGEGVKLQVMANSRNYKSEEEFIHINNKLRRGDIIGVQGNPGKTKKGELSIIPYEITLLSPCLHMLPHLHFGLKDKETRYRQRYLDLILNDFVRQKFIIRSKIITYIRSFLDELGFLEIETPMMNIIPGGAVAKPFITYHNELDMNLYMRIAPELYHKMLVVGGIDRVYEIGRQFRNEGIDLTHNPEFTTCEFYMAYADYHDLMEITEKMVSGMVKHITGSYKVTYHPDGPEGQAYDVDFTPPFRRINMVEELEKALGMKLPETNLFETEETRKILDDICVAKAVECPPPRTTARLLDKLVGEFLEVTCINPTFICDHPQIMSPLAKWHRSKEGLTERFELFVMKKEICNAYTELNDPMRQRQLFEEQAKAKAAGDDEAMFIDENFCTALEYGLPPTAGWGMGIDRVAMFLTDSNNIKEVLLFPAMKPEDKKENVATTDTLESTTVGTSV

Plasmodium falciparum = assay: Antiparasitic activity against Plasmodium falciparum 3D7 infected in human erythrocytes after 48 hrs by SYBR green-1 staining based assay; assay type: functional, organism-based; settings: 3D7, 48 h
[5] = Selectivity ratio of IC50 for human KRS to IC50 for Plasmodium falciparum KRS

Chain of Lysine--tRNA ligase (Plasmodium falciparum (isolate 3D7)) (Q8IDJ8 1-583): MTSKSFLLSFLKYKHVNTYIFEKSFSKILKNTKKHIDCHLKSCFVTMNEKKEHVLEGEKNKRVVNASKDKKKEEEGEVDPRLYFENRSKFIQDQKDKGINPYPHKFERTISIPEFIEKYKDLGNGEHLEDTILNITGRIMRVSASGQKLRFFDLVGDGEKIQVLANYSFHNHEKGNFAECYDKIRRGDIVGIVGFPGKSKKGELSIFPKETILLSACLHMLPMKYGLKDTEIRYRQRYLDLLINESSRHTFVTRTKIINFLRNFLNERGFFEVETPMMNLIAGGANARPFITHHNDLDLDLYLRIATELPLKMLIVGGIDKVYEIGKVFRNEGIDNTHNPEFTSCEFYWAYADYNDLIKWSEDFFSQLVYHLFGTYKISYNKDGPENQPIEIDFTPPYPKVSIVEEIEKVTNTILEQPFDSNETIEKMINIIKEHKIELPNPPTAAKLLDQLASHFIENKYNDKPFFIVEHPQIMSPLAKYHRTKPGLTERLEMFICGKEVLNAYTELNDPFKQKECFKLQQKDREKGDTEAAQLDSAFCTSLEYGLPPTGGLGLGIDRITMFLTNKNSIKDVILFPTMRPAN
Chain of Lysine--tRNA ligase (Plasmodium falciparum (isolate 3D7), UniProt Q8IDJ8) (Q8IDJ8 whole entry): as the sequence (Q8IDJ8 1-583) above

| Compound | ΔTm [1] | ΔTm (Lysine--tRNA ligase [2]) | IC50 (Lysine--tRNA ligase [3]) | IC50 (Lysine--tRNA ligase [4]) | EC50 (Plasmodium falciparum) | Ratio IC50 [5] |
| --- | --- | --- | --- | --- | --- | --- |
| C[C@H]1CCC[C@H](C[C@@H]2Cc3cc(O)cc(O)c3C(=O)O2)O1 | 14.3 °C | 0.5 °C | 4.64 µM | > 100 µM | 1.6 µM | – |
| C[C@@H]1CCC[C@H](C[C@@H]2Cc3cc(O)cc(O)c3C(=O)O2)O1 | 11.8 °C | 0.3 °C | 21.3 µM | > 100 µM | > 2 µM | – |
| C[C@@H]1CCC[C@@H](C[C@H]2Cc3cc(O)cc(O)c3C(=O)O2)O1 | 13.5 °C | 1.1 °C | 7.25 µM | > 100 µM | 1.15 µM | – |
| C[C@H]1CCC[C@@H](C[C@@H]2Cc3cc(O)cc(O)c3C(=O)O2)O1 | 11.4 °C | 1.1 °C | 29 µM | > 100 µM | > 2 µM | – |
| C[C@H]1CCC[C@H](C[C@H]2Cc3cc(O)cc(O)c3C(=O)O2)O1 [CLADOSPORIN] | 17.3 °C | 1.3 °C | 0.12 µM | 105 µM | 0.04 µM | 840 |
| C[C@@H]1CCC[C@H](C[C@H]2Cc3cc(O)cc(O)c3C(=O)O2)O1 | 16.2 °C | 1 °C | 0.29 µM | > 100 µM | 0.27 µM | – |
| C[C@@H]1CCC[C@@H](C[C@@H]2Cc3cc(O)cc(O)c3C(=O)O2)O1 | 7.9 °C | -0.9 °C | 50 µM | > 100 µM | > 2 µM | – |
| C[C@H]1CCC[C@@H](C[C@H]2Cc3cc(O)cc(O)c3C(=O)O2)O1 | 15.6 °C | 0.1 °C | 5.8 µM | > 100 µM | 1.1 µM | – |
